In ChEMBL document CHEMBL5316295, “Systematic Design of Adenosine Analogs as Inhibitors of a Clostridioides difficile-Specific DNA Adenine Methyltransferase Required for Normal Sporulation and Persistence” (J Med Chem, 2023) one finds inhibition, IC50 and Kd data, which are given here for three molecules.

The test system of one assay is Caulobacter vibrioides. As to the kind of experiment: Inhibition of Caulobacter vibrioides CcrM using 5'-CGA TTC AAA AAG TCC CAA G-3' and 3'-GCT AAG TTT TTC AGG GTT C-5' as substrate and SAM as cosubstrate at 10 uM incubated for 5 mins. In short, it runs like this:
(§1)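 Conditions were enzyme 0.1 μM, DNA 5 μM, SAM 30 μM, inhibitor 10 μM, at ~22 °C in 50 mM Tris–HCl pH 7.5, 100 mM NaCl, 1 mM DTT, 0.25% DMSO, run 5 min. Substrate and SAM levels were above K_M.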

Assay [1] deals with T1, RNA N(6)-adenosine-methyltransferase METTL16 (Homo sapiens) (UniProt Q86W50).
T1 sequence (whole entry): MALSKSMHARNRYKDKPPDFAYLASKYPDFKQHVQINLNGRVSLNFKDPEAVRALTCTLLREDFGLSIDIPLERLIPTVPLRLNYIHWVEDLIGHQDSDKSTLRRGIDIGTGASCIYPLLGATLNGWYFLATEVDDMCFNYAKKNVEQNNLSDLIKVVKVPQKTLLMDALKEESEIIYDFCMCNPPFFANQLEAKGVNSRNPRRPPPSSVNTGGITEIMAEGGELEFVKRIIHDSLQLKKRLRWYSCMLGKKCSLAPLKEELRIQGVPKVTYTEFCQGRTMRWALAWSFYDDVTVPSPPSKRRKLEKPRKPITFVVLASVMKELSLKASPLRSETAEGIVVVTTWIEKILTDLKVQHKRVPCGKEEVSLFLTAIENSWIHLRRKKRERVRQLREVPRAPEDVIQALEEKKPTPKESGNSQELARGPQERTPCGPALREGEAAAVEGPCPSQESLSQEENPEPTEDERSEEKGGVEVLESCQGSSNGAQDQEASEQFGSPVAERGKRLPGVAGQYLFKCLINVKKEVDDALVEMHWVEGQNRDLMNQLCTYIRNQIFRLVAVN
As to the kind of experiment: Inhibition of human METTL16 using 5'-GGUUGGCGUAGGCUACAGAGAAGCCAACC-3' as substrate and SAM as cosubstrate at 10 uM incubated for 15 mins. In short, it runs like this:
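Under CamA buffer conditions (30 μM SAM) the assay ran 15 min with ssRNA hairpin substrate and 10 μM inhibitor. A separate condition used 0.4 μM enzyme, 5 μM RNA, 160 μM SAM in 20 mM Tris–HCl pH 8.0, 400 mM NaCl, 1 mM DTT, 0.25% DMSO for 30 min.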

Assay [2] concerns the target T2, DNA adenine methylase (Escherichia coli K-12) (UniProt P0AEE8).
T2 sequence (whole entry): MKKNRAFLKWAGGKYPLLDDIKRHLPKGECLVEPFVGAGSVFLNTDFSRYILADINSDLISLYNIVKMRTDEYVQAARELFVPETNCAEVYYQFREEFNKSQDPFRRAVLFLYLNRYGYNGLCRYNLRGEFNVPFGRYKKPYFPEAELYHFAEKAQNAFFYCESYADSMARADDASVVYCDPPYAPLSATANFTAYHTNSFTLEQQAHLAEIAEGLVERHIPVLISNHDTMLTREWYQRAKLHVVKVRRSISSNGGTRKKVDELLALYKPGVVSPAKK
As to the kind of experiment: Inhibition of Escherichia coli Dam using 5'-CCG CGG ATC CTG CT-3' and 3'-GGC GCC TAG GAC GA-5' as substrate and SAM as cosubstrate at 10 uM incubated for 5 mins. The essentials: as §1

For assay [3], the target named is Protein arginine N-methyltransferase 1 (Homo sapiens) (UniProt Q99873). As to the kind of experiment: Inhibition of PRMT1 (unknown origin) using histone H4 as substrate and 3H-SAM as cosubstrate at 10 uM pretreated with compound for 20 mins in presence of histone H4 followed by cosubstrate addition and measured after 1 hr. As to conditions: time 80.0 min. In short, it runs like this:
(§2)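 Enzymes (DOT1L 1 nM; EZH2, G9a, PRMT1 5 nM) mixed with substrate (0.05 mg/mL oligonucleosomes for DOT1L; 0.05 mg/mL core histone for EZH2; 5 μM H3 1–21 peptide for G9a; 5 μM H4 for PRMT1). Compound (10 μM) added for 20 min at room temperature, then 1 μM ³H-SAM for 1 h at 30 °C; filter-paper read-out. Triplicates, mean ± SD.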

Assay [4] has as its target METTL5-TRM112 (Homo sapiens) (UniProt Q9UI30+Q9NRN9). As to the kind of experiment: Inhibition of human METTL5/TRM112 using 5'-UCG UAA CAA GGU UU-3' as substrate and SAM as cosubstrate at 10 uM incubated for 1 hr. Type of assay: protein-complex assay. In short, it runs like this:
(§3)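 Enzyme 0.1 μM with 5 μM RNA, 30 μM SAM and 10 μM inhibitor at ~22 °C in 50 mM Tris–HCl pH 7.5, 100 mM NaCl, 1 mM DTT, 0.25% DMSO. PCIF1 run 15 min with capped RNA; MettL5-Trm112 run 1 h with ssRNA.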

The nature of assay [5]: Inhibition of Clostridioides difficile-specific DNA adenine methyltransferase mediated methylation using 5'-CGA TTC AAA AAG TCC CAA G-3' and 3'-GCT AAG TTT TTC AGG GTT C-5' as substrate and SAM as cosubstrate preincubated for 5 mins followed by substrate and cosubstrate addition and measured after 3 mins by MTase glo assay.
The target in assay [6] is DNA (cytosine-5)-methyltransferase 1 (Homo sapiens) (UniProt P26358). As to the kind of experiment: Inhibition of human DNMT1 (351 to 1600 residues) using 5'-CCT GCG GAG GCT MGT CAT GA-3' and 3'-GGACGCCTCCGAGCAGTACT-5' as substrate and SAM as cosubstrate at 10 uM incubated for 1 hr. In short, it runs like this:
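DNMT1 (0.1 μM) with 1 μM hemimethylated dsDNA, 5.5 μM SAM and 10 μM inhibitor in 50 mM Tris pH 7.5, 1 mM EDTA, run 1 h at 37 °C.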

Assay [7] deals with Histone-lysine N-methyltransferase EZH2 (Homo sapiens) (UniProt Q15910). As to the kind of experiment: Inhibition of EZH2 (unknown origin) using chicken core histone as substrate and 3H-SAM as cosubstrate at 10 uM pretreated with compound for 20 mins in presence of chicken core histone followed by cosubstrate addition and measured after 1 hr. The following applies: time 80.0 min. In short, it runs like this: as §2

Assay [8] deals with mRNA (2'-O-methyladenosine-N(6)-)-methyltransferase (Homo sapiens) (UniProt Q9H4Z3). As to the kind of experiment: Inhibition of human PCIF1 using m7GpppAmG as substrate and SAM as cosubstrate at 10 uM incubated for 15 mins. In short, it runs like this: as §3
Assay [9] has as its target Histone-lysine N-methyltransferase, H3 lysine-79 specific (Homo sapiens) (UniProt Q8TEK3). As to the kind of experiment: Inhibition of human DOT1L using oligonucleosome as substrate and 3H-SAM as cosubstrate at 10 uM pretreated with compound for 20 mins in presence of oligonucleosome followed by cosubstrate addition and measured after 1 hr. The following applies: time 80.0 min. In short, it runs like this:
as §2

Assay [10] can be described thus: Binding affinity to Clostridioides difficile-specific DNA adenine methyltransferase by MicroCal PEAQ-ITC instrument analysis.

Activity calls are given as the source filed them. The rule behind the calls is not given here.

Histone-lysine N-methyltransferase, H3 lysine-79 specific (Homo sapiens), sequence (Q8TEK3 whole entry, looked up): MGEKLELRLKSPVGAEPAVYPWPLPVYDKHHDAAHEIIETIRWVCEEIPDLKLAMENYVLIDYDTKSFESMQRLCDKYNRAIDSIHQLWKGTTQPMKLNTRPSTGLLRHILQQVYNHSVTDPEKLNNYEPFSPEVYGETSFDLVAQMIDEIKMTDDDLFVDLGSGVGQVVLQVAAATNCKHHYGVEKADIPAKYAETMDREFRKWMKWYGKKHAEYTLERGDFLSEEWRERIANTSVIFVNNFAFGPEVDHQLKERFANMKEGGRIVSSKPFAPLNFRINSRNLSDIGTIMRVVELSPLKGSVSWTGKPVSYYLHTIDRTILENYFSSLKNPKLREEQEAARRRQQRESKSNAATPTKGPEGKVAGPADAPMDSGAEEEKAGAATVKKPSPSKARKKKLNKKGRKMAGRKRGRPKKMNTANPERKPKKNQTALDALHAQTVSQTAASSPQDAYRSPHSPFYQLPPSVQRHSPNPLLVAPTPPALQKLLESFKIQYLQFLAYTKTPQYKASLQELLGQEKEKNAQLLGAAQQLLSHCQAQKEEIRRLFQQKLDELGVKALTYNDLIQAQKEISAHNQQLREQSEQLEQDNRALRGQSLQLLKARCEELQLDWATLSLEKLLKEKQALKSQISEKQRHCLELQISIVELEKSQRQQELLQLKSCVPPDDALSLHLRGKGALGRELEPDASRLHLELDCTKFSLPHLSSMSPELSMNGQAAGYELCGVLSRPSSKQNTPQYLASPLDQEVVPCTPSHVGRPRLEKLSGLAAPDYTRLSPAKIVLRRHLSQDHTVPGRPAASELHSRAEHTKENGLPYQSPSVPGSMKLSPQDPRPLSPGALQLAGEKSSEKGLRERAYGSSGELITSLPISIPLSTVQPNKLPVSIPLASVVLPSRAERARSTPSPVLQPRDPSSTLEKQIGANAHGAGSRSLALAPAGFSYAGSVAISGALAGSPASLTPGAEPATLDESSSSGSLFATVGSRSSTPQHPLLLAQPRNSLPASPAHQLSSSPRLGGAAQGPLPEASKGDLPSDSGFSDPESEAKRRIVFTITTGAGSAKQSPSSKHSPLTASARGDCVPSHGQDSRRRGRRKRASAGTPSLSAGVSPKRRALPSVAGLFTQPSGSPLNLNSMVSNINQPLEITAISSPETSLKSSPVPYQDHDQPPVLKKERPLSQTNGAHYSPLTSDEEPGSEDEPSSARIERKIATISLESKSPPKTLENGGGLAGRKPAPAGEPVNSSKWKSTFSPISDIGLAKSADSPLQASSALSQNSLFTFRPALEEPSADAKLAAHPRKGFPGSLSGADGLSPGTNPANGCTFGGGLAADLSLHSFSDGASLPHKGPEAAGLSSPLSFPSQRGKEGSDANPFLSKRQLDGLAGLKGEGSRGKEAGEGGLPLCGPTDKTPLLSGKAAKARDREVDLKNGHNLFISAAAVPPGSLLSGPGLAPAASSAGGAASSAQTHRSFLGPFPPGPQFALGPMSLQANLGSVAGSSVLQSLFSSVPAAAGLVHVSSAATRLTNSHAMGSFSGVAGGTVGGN
Protein arginine N-methyltransferase 1 (Homo sapiens), sequence (Q99873 whole entry, looked up): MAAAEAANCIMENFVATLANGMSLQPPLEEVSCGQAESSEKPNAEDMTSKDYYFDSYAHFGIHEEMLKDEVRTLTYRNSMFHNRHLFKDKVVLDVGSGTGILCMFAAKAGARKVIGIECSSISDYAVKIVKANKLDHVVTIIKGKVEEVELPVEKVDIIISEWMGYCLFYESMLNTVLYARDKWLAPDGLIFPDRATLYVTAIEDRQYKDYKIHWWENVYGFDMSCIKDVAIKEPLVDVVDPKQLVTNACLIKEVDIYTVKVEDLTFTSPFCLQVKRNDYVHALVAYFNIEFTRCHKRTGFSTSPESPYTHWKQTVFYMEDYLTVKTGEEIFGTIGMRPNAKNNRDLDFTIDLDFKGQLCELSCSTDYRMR
DNA (cytosine-5)-methyltransferase 1 (Homo sapiens), sequence (P26358 whole entry, the tested form may be a part): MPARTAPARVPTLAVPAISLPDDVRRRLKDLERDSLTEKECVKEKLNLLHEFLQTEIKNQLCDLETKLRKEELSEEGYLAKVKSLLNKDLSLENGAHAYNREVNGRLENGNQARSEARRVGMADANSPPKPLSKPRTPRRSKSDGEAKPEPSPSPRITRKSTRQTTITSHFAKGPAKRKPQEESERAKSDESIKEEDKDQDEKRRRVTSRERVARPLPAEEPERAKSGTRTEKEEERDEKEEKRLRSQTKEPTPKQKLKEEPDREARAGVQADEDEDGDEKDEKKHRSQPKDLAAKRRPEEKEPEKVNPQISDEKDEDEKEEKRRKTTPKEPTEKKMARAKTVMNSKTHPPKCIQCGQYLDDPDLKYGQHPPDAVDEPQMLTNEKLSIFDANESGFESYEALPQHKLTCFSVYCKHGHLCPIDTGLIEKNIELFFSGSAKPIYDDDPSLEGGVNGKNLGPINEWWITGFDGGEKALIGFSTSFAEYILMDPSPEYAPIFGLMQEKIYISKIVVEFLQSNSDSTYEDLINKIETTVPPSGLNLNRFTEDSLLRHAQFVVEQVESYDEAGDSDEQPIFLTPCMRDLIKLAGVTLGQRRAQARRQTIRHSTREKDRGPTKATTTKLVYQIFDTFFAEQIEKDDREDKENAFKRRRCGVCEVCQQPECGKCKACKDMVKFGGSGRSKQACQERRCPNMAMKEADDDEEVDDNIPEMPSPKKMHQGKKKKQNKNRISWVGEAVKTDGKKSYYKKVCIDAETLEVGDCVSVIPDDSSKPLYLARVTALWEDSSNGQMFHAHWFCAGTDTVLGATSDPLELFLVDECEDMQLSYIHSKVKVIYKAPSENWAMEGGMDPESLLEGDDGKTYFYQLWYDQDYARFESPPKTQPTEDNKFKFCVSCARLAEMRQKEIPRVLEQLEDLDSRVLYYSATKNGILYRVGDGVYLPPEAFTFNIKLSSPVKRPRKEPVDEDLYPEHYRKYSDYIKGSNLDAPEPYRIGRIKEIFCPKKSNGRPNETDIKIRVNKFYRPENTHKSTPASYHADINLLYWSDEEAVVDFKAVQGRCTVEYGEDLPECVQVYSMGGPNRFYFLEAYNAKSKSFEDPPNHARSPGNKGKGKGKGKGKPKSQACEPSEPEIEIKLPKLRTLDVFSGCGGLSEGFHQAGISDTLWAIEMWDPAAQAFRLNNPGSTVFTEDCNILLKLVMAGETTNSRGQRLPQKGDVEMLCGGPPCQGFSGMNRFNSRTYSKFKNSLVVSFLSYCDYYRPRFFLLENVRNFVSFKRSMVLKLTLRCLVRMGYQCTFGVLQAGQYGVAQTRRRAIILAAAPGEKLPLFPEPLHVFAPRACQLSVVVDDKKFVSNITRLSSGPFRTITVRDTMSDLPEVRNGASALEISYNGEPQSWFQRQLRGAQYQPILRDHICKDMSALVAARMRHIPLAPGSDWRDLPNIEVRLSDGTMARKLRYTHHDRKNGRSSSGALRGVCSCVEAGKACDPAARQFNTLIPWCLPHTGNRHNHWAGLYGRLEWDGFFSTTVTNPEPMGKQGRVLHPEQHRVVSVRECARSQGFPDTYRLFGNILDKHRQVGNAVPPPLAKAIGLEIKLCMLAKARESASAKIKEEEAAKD
mRNA (2'-O-methyladenosine-N(6)-)-methyltransferase (Homo sapiens), sequence (Q9H4Z3 whole entry): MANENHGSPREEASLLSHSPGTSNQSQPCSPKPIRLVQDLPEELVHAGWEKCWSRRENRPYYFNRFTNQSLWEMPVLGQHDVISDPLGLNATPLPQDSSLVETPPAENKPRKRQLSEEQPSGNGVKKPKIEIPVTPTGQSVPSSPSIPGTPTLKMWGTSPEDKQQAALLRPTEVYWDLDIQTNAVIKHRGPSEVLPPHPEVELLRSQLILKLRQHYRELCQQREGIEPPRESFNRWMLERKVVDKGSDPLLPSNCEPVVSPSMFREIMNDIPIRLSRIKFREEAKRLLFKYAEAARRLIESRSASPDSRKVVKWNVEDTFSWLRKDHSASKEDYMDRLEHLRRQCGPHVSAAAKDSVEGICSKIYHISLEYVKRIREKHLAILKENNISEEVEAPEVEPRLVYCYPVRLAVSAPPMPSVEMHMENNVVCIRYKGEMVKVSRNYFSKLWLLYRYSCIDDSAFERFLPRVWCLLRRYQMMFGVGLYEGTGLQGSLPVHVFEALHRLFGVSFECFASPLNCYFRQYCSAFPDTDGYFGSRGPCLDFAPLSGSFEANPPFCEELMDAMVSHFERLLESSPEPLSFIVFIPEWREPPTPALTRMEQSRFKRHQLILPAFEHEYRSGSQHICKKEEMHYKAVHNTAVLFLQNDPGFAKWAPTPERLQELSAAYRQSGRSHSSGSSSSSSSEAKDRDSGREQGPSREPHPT
Histone-lysine N-methyltransferase EZH2 (Homo sapiens), sequence (Q15910 whole entry, looked up): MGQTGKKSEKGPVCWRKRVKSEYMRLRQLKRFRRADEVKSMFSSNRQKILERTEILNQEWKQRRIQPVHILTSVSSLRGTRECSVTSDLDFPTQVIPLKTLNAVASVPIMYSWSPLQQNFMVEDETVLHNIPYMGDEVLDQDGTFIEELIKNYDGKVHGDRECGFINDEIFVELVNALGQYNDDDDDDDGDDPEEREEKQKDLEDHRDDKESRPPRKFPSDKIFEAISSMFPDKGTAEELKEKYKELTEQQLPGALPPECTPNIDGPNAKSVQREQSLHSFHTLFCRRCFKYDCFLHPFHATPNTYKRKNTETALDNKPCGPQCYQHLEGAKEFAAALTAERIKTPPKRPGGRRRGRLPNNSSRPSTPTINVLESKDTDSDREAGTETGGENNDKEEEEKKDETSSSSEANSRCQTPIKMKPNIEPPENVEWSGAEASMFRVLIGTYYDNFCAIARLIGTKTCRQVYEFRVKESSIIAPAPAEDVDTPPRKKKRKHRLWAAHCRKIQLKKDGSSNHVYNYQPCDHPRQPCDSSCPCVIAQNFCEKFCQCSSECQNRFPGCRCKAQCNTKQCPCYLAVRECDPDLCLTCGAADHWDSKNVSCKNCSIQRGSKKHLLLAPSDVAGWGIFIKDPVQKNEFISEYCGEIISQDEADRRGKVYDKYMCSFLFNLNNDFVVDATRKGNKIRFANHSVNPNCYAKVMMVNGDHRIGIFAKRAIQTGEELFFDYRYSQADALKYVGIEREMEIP

A word on the IC50: it is the midpoint of a concentration-inhibition curve. Read a low IC50 as higher potency. As usually defined, the Kd is the constant that tells how readily two partners part at equilibrium. Low values mean tighter binding, high ones weaker binding. Consider `OC[C@H]1O[C@@H](n2cnc3c(NCCCc4ccc(O)cc4)ncnc32)[C@H](O)[C@@H]1O`, for which the inhibition entry (in the assay with Caulobacter vibrioides; in [1]; in assay [2]; in assay [3]; in assay [4]; in assay [6]) was “inactive” in each case. The inhibition entry in [7], in assay [8] and in assay [9] was “inactive” each time. This molecule came in with an IC50 in [5] of 510 nM. In [10], this molecule yielded a Kd of 230 nM.

Take `CC(C)(C)OC(=O)N1CCC(CCCNc2ncnc3c2ncn3[C@@H]2O[C@H](CO)[C@@H](O)[C@H]2O)CC1`: the inhibition result (with Caulobacter vibrioides; in assay [1]; in assay [2]; in [3]; in assay [4]; in assay [6]) was “inactive” in each case. Besides, the inhibition result in [7], in assay [8] and in [9] was “inactive” in each case. In assay [5], half-maximal inhibition (IC50) was put at 390 nM. The molecule also yielded a Kd in [10] of 140 nM.

Turning to `CC(C)(C)OC(=O)N1CCC(CCNc2ncnc3c2ncn3[C@@H]2O[C@H](CO)[C@@H](O)[C@H]2O)CC1`, the inhibition entry (with Caulobacter vibrioides; in assay [1]; in assay [2]; in assay [3]; in [4]; in assay [6]) was “inactive” throughout. For the same molecule, the inhibition entry in assay [7], in assay [8] and in assay [9] was “inactive” each time. The molecule also displayed an IC50 in [5] of 710 nM. Moreover, in [10], the Kd was 140 nM.
